The M2OR odorant receptor database

What was measured:
Conditions in all cases: stereoisomer not certain
OR10H4 (Homo sapiens) = target: T1, OR10H4 (Homo sapiens) (UniProt Q8NGA5)
T1 sequence (whole entry): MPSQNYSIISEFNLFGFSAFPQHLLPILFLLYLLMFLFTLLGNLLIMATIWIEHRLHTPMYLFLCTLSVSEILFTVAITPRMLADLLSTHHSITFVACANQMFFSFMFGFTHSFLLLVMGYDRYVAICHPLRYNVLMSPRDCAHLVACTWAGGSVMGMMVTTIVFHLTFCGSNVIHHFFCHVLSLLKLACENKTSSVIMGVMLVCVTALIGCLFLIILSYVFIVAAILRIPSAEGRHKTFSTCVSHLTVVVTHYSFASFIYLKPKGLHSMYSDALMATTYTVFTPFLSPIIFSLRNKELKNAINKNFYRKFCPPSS
How it was run: (§1)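 Transient luciferase assays in mammalian cell lines were common, though methods varied by source. The values come from published papers and their supplementary material, with extra details from the original authors when needed. Responsive refers to a measured signal the original authors judged statistically different from baseline, and non-responsive (inactive) to the remainder.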

OR10H5 (Homo sapiens) = target: T2, OR10H5 (Homo sapiens) (UniProt Q8NGA6)
T2 sequence (whole entry): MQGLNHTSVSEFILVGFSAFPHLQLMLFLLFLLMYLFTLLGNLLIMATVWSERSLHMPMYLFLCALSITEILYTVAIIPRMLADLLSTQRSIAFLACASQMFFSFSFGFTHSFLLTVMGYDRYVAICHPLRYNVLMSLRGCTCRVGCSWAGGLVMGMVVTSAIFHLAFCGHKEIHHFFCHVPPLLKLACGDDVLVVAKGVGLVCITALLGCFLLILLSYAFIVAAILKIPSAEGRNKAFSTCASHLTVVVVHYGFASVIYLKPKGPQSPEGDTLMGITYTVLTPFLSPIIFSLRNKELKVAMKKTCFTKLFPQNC
How it was run: as §1

OR10J1 (Homo sapiens) = target: T3, OR10J1 (Homo sapiens) (UniProt P30954)
T3 sequence (whole entry): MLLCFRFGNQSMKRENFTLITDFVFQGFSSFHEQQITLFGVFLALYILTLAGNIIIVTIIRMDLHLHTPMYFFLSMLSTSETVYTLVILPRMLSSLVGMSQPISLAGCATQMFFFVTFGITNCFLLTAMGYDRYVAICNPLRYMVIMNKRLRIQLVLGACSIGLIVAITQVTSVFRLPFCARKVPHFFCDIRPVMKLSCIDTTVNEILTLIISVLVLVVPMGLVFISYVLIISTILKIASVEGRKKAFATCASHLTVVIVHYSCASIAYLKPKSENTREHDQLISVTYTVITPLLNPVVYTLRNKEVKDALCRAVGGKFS
How it was run: as §1

OR10J3 (Homo sapiens) = target: T4, OR10J3 (Homo sapiens) (UniProt Q5JRS4)
T4 sequence (whole entry): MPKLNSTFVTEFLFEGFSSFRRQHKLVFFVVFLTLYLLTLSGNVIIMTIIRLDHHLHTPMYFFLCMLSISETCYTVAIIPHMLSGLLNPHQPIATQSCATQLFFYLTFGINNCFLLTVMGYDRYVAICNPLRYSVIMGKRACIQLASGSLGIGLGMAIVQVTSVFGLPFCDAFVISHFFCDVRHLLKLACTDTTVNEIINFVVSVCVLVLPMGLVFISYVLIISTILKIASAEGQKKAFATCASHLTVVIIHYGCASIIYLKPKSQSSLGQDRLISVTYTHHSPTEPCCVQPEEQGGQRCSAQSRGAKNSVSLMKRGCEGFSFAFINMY
How it was run: as §1

OR10J5 (Homo sapiens) = target: T5, OR10J5 (Homo sapiens) (UniProt Q8NHC4)
T5 sequence (whole entry): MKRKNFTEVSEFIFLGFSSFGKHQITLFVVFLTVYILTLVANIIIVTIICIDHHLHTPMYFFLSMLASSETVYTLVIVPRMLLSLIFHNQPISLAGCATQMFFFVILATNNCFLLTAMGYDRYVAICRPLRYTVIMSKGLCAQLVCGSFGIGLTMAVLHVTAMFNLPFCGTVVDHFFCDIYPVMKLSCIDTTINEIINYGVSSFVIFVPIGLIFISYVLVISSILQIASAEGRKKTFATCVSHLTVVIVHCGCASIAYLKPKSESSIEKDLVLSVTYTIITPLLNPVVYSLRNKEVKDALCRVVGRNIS
How it was run: as §1

OR10K1 (Homo sapiens) = target: T6, OR10K1 (Homo sapiens) (UniProt Q8NGX5)
T6 sequence (whole entry): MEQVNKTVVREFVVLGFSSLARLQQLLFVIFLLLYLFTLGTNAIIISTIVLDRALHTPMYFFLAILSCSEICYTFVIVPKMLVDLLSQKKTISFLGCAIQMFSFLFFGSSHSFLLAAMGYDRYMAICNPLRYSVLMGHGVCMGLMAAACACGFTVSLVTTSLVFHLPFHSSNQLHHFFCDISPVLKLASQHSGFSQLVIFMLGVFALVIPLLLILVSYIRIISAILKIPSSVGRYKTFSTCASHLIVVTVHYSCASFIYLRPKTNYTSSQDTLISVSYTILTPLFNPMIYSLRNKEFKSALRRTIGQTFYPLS
How it was run: as §1

OR10P1 (Homo sapiens) = target: T7, OR10P1 (Homo sapiens) (UniProt Q8NGE3)
T7 sequence (whole entry): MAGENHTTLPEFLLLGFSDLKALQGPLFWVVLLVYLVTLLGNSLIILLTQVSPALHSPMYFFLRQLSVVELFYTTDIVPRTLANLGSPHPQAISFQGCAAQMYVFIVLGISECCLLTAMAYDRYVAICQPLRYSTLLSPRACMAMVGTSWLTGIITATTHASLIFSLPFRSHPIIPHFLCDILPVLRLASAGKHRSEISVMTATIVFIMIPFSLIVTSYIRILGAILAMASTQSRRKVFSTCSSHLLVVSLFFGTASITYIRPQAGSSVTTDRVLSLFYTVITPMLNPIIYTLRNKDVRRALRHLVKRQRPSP
How it was run: as §1

OR10Q1 (Homo sapiens) = target: T8, OR10Q1 (Homo sapiens) (UniProt Q8NGQ4)
T8 sequence (whole entry): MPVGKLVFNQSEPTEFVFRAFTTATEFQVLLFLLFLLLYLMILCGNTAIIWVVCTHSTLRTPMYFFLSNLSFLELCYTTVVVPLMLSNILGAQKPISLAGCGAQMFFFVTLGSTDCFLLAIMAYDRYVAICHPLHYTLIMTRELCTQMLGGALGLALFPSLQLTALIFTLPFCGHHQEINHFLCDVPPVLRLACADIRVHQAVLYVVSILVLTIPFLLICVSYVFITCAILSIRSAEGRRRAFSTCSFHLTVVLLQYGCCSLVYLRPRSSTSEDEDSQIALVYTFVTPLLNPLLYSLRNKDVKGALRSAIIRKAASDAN
How it was run: as §1

OR10R2 (Homo sapiens) = target: T9, OR10R2 (Homo sapiens) (UniProt Q8NGX6)
T9 sequence (whole entry): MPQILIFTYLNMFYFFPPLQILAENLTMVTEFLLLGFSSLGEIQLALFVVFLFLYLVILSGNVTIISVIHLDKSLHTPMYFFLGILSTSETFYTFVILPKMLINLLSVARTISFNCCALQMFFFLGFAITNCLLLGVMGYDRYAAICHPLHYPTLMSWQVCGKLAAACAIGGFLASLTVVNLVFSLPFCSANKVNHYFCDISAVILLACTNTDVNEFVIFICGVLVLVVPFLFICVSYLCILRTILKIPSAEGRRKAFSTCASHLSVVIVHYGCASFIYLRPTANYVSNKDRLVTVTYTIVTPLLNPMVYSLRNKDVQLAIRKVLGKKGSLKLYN
How it was run: as §1

OR10S1 (Homo sapiens) = target: T10, OR10S1 (Homo sapiens) (UniProt Q8NGN2)
T10 sequence (whole entry): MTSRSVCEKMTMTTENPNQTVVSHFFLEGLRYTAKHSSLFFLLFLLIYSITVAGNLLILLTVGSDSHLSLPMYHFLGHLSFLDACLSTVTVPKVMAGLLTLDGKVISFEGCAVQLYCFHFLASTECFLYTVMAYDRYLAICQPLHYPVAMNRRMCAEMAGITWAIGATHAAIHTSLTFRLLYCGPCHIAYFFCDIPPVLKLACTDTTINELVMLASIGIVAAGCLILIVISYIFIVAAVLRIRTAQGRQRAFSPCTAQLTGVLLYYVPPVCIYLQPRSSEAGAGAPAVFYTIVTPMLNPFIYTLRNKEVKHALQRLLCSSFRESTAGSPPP
How it was run: as §1

OR10T2 (Homo sapiens) = target: T11, OR10T2 (Homo sapiens) (UniProt Q8NGX3)
T11 sequence (whole entry): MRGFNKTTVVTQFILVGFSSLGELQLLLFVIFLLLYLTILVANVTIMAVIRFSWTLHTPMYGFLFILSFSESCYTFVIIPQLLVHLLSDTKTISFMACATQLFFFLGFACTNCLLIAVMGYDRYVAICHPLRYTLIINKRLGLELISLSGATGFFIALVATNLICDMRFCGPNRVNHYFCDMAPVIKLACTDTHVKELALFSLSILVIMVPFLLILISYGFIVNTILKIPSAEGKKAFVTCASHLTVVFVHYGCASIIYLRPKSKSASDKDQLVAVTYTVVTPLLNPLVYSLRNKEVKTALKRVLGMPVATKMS
How it was run: as §1

OR10V1 (Homo sapiens) = target: T12, OR10V1 (Homo sapiens) (UniProt Q8NGI7)
T12 sequence (whole entry): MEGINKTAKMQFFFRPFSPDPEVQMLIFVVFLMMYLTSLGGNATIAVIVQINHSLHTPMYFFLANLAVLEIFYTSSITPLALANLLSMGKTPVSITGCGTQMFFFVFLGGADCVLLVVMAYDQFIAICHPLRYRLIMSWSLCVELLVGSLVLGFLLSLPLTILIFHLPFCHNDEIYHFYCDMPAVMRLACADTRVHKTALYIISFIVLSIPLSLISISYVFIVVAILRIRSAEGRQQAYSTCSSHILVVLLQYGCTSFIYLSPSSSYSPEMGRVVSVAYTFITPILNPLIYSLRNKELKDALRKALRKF
How it was run: as §1

OR10W1 (Homo sapiens) = target: T13, OR10W1 (Homo sapiens) (UniProt Q8NGF6)
T13 sequence (whole entry): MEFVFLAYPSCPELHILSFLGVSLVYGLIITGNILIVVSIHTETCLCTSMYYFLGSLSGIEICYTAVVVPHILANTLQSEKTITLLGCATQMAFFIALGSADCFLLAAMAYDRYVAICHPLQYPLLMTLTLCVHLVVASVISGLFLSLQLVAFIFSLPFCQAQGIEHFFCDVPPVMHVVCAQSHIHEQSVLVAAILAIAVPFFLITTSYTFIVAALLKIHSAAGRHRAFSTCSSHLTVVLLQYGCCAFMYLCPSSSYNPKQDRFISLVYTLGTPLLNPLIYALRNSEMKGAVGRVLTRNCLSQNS
How it was run: as §1

OR10X1 (Homo sapiens) = target: T14, OR10X1 (Homo sapiens) (UniProt Q8NGY0)
T14 sequence (whole entry): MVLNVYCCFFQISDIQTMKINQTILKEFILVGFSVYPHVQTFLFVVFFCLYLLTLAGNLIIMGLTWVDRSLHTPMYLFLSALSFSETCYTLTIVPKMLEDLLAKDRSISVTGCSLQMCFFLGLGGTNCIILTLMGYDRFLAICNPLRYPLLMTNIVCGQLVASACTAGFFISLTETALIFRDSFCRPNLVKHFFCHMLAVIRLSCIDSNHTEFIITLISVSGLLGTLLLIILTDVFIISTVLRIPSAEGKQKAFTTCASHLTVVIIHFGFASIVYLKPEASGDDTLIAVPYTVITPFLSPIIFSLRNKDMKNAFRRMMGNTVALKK
How it was run: as §1

OR10Z1 (Homo sapiens) = target: T15, OR10Z1 (Homo sapiens) (UniProt Q8NGY1)
T15 sequence (whole entry): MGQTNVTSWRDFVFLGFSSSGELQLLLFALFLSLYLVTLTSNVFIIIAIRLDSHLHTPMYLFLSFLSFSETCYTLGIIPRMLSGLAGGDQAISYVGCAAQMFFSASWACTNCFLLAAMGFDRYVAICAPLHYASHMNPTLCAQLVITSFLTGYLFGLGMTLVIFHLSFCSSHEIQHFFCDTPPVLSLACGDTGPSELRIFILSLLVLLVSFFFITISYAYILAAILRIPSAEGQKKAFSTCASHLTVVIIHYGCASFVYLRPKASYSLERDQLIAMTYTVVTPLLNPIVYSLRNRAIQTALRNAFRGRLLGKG
How it was run: as §1

OR11A1 (Homo sapiens) = target: T16, OR11A1 (Homo sapiens) (UniProt Q9GZK7)
T16 sequence (whole entry): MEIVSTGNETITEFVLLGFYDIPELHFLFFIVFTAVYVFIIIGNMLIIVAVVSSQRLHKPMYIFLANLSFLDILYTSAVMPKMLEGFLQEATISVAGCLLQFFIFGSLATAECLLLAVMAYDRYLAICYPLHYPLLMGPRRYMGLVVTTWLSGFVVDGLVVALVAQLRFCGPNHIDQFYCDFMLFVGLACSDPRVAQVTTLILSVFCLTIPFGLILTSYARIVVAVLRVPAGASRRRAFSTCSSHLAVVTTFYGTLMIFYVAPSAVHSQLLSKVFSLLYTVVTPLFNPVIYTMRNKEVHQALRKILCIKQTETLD
How it was run: as §1

OR11G2 (Homo sapiens) = target: T17, OR11G2 (Homo sapiens) (UniProt Q8NGC1)
T17 sequence (whole entry): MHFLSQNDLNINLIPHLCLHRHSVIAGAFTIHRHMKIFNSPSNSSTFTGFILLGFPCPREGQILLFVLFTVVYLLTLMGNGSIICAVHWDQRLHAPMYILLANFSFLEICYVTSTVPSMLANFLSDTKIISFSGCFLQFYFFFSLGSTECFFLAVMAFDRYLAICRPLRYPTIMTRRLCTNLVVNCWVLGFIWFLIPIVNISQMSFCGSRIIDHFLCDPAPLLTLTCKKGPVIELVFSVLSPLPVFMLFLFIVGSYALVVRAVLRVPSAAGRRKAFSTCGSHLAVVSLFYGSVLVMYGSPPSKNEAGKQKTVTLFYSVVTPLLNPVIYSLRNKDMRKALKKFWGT
How it was run: as §1

OR11H1 (Homo sapiens) = target: T18, OR11H1 (Homo sapiens) (UniProt Q8NG94)
T18 sequence (whole entry): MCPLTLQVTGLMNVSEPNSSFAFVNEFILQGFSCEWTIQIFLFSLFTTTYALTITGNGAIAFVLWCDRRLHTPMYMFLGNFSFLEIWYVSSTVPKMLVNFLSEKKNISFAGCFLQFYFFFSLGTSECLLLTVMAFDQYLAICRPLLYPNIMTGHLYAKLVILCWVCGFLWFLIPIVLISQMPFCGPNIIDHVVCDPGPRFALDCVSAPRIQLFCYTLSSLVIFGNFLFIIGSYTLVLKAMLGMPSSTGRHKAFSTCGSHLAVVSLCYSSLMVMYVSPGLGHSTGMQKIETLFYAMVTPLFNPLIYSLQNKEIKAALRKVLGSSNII
How it was run: as §1

Measured: odorant receptor agonist call;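 further: active if original authors judged signal statistically different from baseline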

CC1=C(O)C(=O)C(C)O1 (stereo not drawn)
inactive: all assays above
